A short description of assay [1]: Mortality range in days at dose 30 umol/kg day; 7-11. In kind it is functional, Mus musculus. The procedure, abridged:
(§1)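 Adult female Swiss mice (20–25 g) had chow and water ad libitum. The retinoid was homogenized as a suspension in aqueous 8% Cremophor EL plus 10% propylene glycol. It was given ip as 10 weekday injections over 14 days. Controls received vehicle alone. Survivors were weighed on days 1, 5, 10 and 15, and dates of death were recorded. Survival was scored at days 8 and 15.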

A short description of assay [2]: Mortality range in days at dose 30 umol/kg day; 10-15. The format is functional, Mus musculus. The procedure, abridged: as §1
The nature of assay [3]: Percent survivors at dose 10 umol/kg day. The format is functional, Mus musculus. The procedure, abridged:
as §1

Assay [4] in a line: Percent survivors at dose 30 umol/kg day. The format is functional, Mus musculus. An outline of the steps:
as §1

In assay [5] the test system is Cricetinae gen. sp. Nature of the assay: Molarity required to effect reversal of keratinization in 50% of cultures. The format is functional, Cricetulus griseus.
Assay [6] is filed under the species Mus musculus. Nature of the assay: Tested for relative activity in a 20-week anti-papilloma experiment in female CD-1 mice at dose 170 nmol;d- Animals died at 1-2 weeks. In kind it is functional, organism-based. The procedure, abridged: (§2)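 Female Charles River CD-1 mice, 8 weeks old, in random groups of 25–30, were shaved 2 days before initiation with 200 nmol DMBA in acetone on the back. From 2 weeks on, 8.5 nmol TPA was applied twice weekly for 20 weeks. Retinoid in 0.2 mL acetone, or acetone alone for controls, was given 1 h before each TPA dose. Papillomas were counted weekly, and mean papillomas per mouse were compared with controls at 20 weeks.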

For assay [7], the system named is Cricetinae gen. sp. Nature of the assay: Activity of compound the was expressed as ratio of active hamster tracheal organ cultures(TOC) to the total cultures at 10e-10 M concentration; 15/15. The format is functional, Cricetulus griseus, Trachea. The procedure, abridged: (§3)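 Tracheal organ cultures came from vitamin A-deficient hamsters. Each culture was scored for reversal of keratinization and reported as active cultures out of total cultures at each retinoid concentration tested (10⁻⁸ to 10⁻¹² M). The protocol followed earlier published methods.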

The species entered for assay [8] is Mus musculus. As to the kind of experiment: Percent decrease in average number of papillomas 1.7 at dose*-p<0.001. The format is functional. An outline of the steps: as §2
For assay [9], the target named is T1, Ornithine decarboxylase (Mus musculus) (UniProt P00860).
T1 sequence (whole entry): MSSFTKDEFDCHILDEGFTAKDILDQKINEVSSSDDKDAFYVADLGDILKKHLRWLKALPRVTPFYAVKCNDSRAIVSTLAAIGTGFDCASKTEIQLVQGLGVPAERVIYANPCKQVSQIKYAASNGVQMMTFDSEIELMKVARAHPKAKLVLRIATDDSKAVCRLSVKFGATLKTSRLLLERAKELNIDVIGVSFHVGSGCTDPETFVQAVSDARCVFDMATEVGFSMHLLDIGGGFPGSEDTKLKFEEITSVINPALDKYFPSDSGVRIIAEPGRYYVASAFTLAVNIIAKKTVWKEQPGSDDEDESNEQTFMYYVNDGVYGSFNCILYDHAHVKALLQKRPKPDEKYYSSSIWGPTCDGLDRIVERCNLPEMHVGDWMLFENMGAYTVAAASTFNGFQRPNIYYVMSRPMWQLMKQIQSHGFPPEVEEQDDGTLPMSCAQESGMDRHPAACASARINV
Nature of the assay: Inhibition of the induction of ornithine decarboxylase in mouse epidermis by the tumor promoter 12-O-tetradecanoylphorbol-13-acetate (ODC) at dose 17 nmol*-p<0.001.

In assay [10] the test system is Cricetinae gen. sp. As to the kind of experiment: Activity of compound the was expressed as ratio of active hamster tracheal organ cultures(TOC) to the total cultures at 10e-12 M concentration; 6/15. The format is functional, Cricetulus griseus, Trachea. An outline of the steps: as §3
The species entered for assay [11] is Mus musculus. As to the kind of experiment: Tested for relative activity in a 20-week anti-papilloma experiment in female CD-1 mice at dose 0.17 nmol. The format is functional. The procedure, abridged:
as §2

Assay [12] in a line: Mortality range in days at dose 30 umol/kg day; 7-10. In kind it is functional, Mus musculus. An outline of the steps: as §1
A short description of assay [13]: Mortality range in days at dose 20 umol/kg day; 6-8. In kind it is functional, Mus musculus. The procedure, abridged: as §1
Assay [14] is filed under the species Mus musculus. As to the kind of experiment: Percent decrease in average number of papillomas 0.17 at dose*-p<0.001. In kind it is functional. The procedure, abridged: as §2
The nature of assay [15]: Percent survivors at dose 3.3 umol/kg day. The format is functional, Mus musculus. The procedure, abridged: as §1
For assay [16], the species on record is Mus musculus. As to the kind of experiment: Tested for relative activity in a 20-week anti-papilloma experiment in female CD-1 mice at dose 17 nmol; e-Animalsdied at 3-7 weeks. The format is functional, organism-based. The procedure, abridged:
as §2

The species entered for assay [17] is Mus musculus. Nature of the assay: Tested for relative activity in a 20-week anti-papilloma experiment in female CD-1 mice at dose 1.7 nmol. In kind it is functional. The procedure, abridged:
as §2

The nature of assay [18]: Percent survivors at dose 1.0 umol/kg day. In kind it is functional, Mus musculus. An outline of the steps: as §1
The subject of assay [19] is Cricetinae gen. sp. Nature of the assay: Activity of compound the was expressed as ratio of active hamster tracheal organ cultures(TOC) to the total cultures at 10e-11 M concentration; 15/15. In kind it is functional, Cricetulus griseus, Trachea. The procedure, abridged: as §3
Assay [20] has as its target T1, Ornithine decarboxylase (Mus musculus). Nature of the assay: TInhibition of the induction of ornithine decarboxylase in mouse epidermis by the tumor promoter 12-O-tetradecanoylphorbol-13-acetate (ODC) at dose 1.7 nmol*-p<0.001.

Active and inactive are the calls of the source. No cut-off for these calls is given here.

What is called inhibition is the percentage by which the read-out fell short of the control. The low end stands for little suppression, the high end for strong suppression. Turning to `C/C(=C\c1ccc(C(=O)O)cc1)c1ccc2c(c1)C(C)(C)CCC2(C)C`, the Mortality range in assay [1] came out at 11 days; in assay [2], 15 days; in [12] it was 10 days; in assay [13] it was 8 days. For the same molecule, the “Survivors at day 8” value was 87% in assay [3], 50% in assay [4], 97% in assay [15] and 100% in assay [18]. The “Survivors at day 15” value in assay [3] was 0%; in [4] it was 0%; in assay [15], 0%; in [18], 30%. Also, the ED50 with Cricetinae gen. sp. [5] turned out to be 1e-12. Besides, the result in the assay filed under Mus musculus [6] and in the assay filed under Mus musculus [16] was inactive. In addition, the Activity in the assay with Cricetinae gen. sp. [7] was 15%; with Cricetinae gen. sp. [10] it was 6%; in the assay filed under Mus musculus [11], 73%; in the assay listed under Mus musculus [17], 50%; with Cricetinae gen. sp. [19] it was 15%. Also, the Decrease is 92.3% in the assay listed under Mus musculus [8] and 62.9% in the assay listed under Mus musculus [14]. Moreover, the inhibition was 91% in assay [9] and 89% in [20].

The values above are taken from ChEMBL document CHEMBL1122522, “Conformationally restricted retinoids” (1984).
